Screening data as filed in PubChem BioAssay.
Rows were chosen to be rich in hits. Some 2.7% of all compounds tested hit in one or more screens of this group.
SDO1 yeast rescue: growth rescue of sdo1-depleted yeast, primary screen, S. cerevisiae, bone marrow failure model. z-score at 10 µM. S. cerevisiae sdo1-depleted JHY4D growth rescue, OD600 30 h; hits give high values; pdr5 snq2 efflux-pump mutant strain. hit rate 0.21% among 140,000;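 active = z-score above 3 at both the 24 hr and the 30 hr optical density reads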
RAM network inh: inhibitors of the yeast RAM network, primary screen, dse1pr::URA3 reporter, 5-FOA selection. inhibition, % at 50 µM. AID 868, 2007. S. cerevisiae dse1pr::URA3 reporter, 5-FOA growth OD615, 2 d; analog-sensitive cbk1-as2 kinase mutant strain. hit rate 1.8% among 190,000;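 active = inhibition above a set limit, 3 SD over mean compound inhibition, cut at about 8.4% in these data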;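 note: inhibition rescues growth on 5-FOA so higher OD means more RAM inhibition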
Yeast lifespan up: compounds extending yeast replicative lifespan, primary screen, S. cerevisiae, OD615; S. cerevisiae growth with nicotinamide; deaD strain in restrictive glucose medium; inhibition of the nicotinamide effect, % at 10 µM; hit rate 0.68% among 130,000; AID 775, 2007;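 active = inhibition above a set limit, placed 3 SD over the median of all compounds, cut at about 26% in these data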
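Buffer or medium: CSMM-D glucose medium, restrictive; test system: modified budding yeast, DeaD strain; compound: single dose 10 µM compound, 0.25% DMSO; schedule: culture preincubation 4 h, compound exposure 48 h, both 30 °C; detection: optical density (absorbance) at 615 nm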
Yeast growth inh: growth inhibitors of yeast BB579 in restrictive medium, primary screen, yeast lifespan-shortening project, S. cerevisiae. hit rate 0.51% among 140,000. inhibition, % at 10 µM. OD615, 48 h;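 active = inhibition above a set limit, 3 SD over the mean compound inhibition, cut at about 44% in these data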
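Test system: Saccharomyces cerevisiae DeaD strain BB579, replicative lifespan model yeast | Buffer or medium: Restrictive CSMM-D medium | Doses: One dose, 10 µM compound with 0.25% DMSO | Incubation: 48 h exposure, 30 °C | Detection: Culture absorbance at 615 nm | Control set: Amphotericin B at 10 µg/mL as positive control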
Large screens that a line does not name were inactive.

COC(=O)c1cc2occc2n1Cc1nc(-c2cccc(Cl)c2)oc1C	RAM network inh 11
CCOc1ncnc2c1oc1nc(CC(C)C)c3c(c12)CC(C)(C)OC3	RAM network inh 10
CC(C)(C)c1ccc(C(=O)CC(=O)c2cc(Cl)ccc2O)cc1	RAM network inh 10
COc1ccccc1NC(=O)C1=C(C)NC(SCC(=O)c2ccc(C)cc2)=C(C#N)C1c1ccco1 (stereo not given)	RAM network inh 8.8
COc1ccccc1N1CCN(C(=O)c2ccc(CSc3ccccc3)cc2)CC1	RAM network inh 9.8
O=C(CSc1ccccc1)NCCSCc1ccccc1	none
Cn1c(=O)cc(OCCCC(=O)NCc2ccccn2)c2ccccc21	none
CC(C)OC(=O)c1c(NC(=O)CCn2nnc3ccccc32)sc2c1CCCC2	RAM network inh 9.5
C=CCNc1cc(N2CCCC2)ccc1[N+](=O)[O-]	none (no result: SDO1 yeast rescue, Yeast lifespan up, Yeast growth inh)
S=C(N/N=C/c1ccccc1)N1CCOCC1	none
COC1=C(N)C(=O)c2nc(-c3nc(C(=O)O)c(C)c(-c4ccc(OC)c(OC)c4O)c3N)ccc2C1=O	Yeast growth inh 97
CC1/C(=N/O)CC(c2ccccc2)N(C)C1c1ccccc1 (stereo not given)	Yeast growth inh 88 (no result: Yeast lifespan up)
O=C(CSc1nnc(CN2CCOCC2)n1-c1ccc(Cl)cc1)Nc1cc(Cl)ccc1O	RAM network inh 11.3
COc1ccc(NC(=O)C(=S)NC2CCCCC2)cc1	none (no result: SDO1 yeast rescue, Yeast lifespan up, Yeast growth inh)
CSCCC(NC(=O)c1ccc([N+](=O)[O-])cc1Cl)C(=O)OCC(=O)NCC(F)(F)F (stereo not given)	none
COc1cccc(/C=C/C(=C2/C(=O)N(c3ccccc3)N=C2C)c2ccc(Br)cc2)c1OC	RAM network inh 8.7
N#Cc1c(-c2ccco2)cc(C2CC2)nc1SCC(=O)c1ccccc1	RAM network inh 8.7
Cc1ccc(C(=O)NC(=S)Nc2ccc(Oc3ccc(Cl)cc3)cc2)cc1	none
Cc1c(NC(=O)c2ccc(F)cc2)c(=O)n(-c2ccccc2)n1C	none
Cc1ccc(CSc2ccc3nnc(-c4cccnc4)n3n2)cc1	none
CC(C)(C)c1ccc(C(=O)NC(=S)NNC(=O)c2cccs2)cc1	Yeast growth inh 67
O=C(NNC(=S)Nc1ccc(OC(F)F)cc1)c1cc2c(s1)CCCC2	none
N#C/C(=C/c1cn(-c2ccccc2)nc1-c1cccc(OCc2ccc(F)cc2)c1)C(=O)NCCCn1ccnc1	Yeast growth inh 63
CCOc1ccc2nc(NCCCNS(=O)(=O)c3ccccc3)c(C#N)cc2c1	RAM network inh 9.7
CC(=O)Nc1ccc(C(=O)CSc2cc(C)c3cccc(C)c3n2)cc1	none
COc1ccccc1NS(=O)(=O)c1cccc(C(=O)OCc2nc3ccccc3s2)c1	RAM network inh 8.4
CCN(CC)S(=O)(=O)c1cc(C(=O)Nc2ccncc2)ccc1Cl	none
COc1ccccc1NC(=O)Cn1cnc2sc(C(=O)NCc3ccco3)c(C)c2c1=O	RAM network inh 9.4
COC(=O)c1c(NC(=O)CCC(=O)O)sc2c1CCCCC2	none
COc1ccc(/C(O)=C/C(=O)C(=O)Nc2c(C)n(C)n(-c3ccccc3)c2=O)cc1	Yeast lifespan up 73
CC(C)(C)C(=O)Nc1cccc(OC(F)(F)C(F)Cl)c1 (stereo not given)	none (no result: SDO1 yeast rescue, Yeast lifespan up, Yeast growth inh)
O=C(Nc1ccccc1N1CCOCC1)C1(c2ccc(Cl)cc2)CCC1	RAM network inh 9.2 (no result: SDO1 yeast rescue, Yeast lifespan up, Yeast growth inh)
Cc1cccc(NC(=O)CSc2nc(C)c(Cc3ccccc3)c(=O)[nH]2)c1C	none (no result: SDO1 yeast rescue, Yeast lifespan up, Yeast growth inh)
Cc1ccc(S(=O)(=O)N(C)CC(O)Cn2c3ccccc3c3ccccc32)cc1 (stereo not given)	RAM network inh 8.6
COCCNCCCCOc1c(Cl)cc(C)cc1Br	none
CCOC(=O)N1C(=O)C2(CCCCC2)N(c2ccccc2Cl)C1=S	Yeast lifespan up 37
COC(=O)c1ccc(OC(=O)CCN2c3ccccc3Sc3ccccc32)cc1	RAM network inh 11
Cc1cc(S(=O)(=O)N2CCN(c3c(C)cccc3C)CC2)ccc1F	RAM network inh 10
Cc1nn(-c2ccccc2)c2c1C(c1ccc([N+](=O)[O-])cc1)N1C(=N2)C(=O)Nc2ccccc21 (stereo not given)	none
CC(=O)N1CCc2cc(Br)cc(S(=O)(=O)CCC(=O)N3CCN(c4ccccn4)CC3)c21	none (no result: SDO1 yeast rescue, Yeast lifespan up, Yeast growth inh)
Cc1ccccc1NC(=O)c1cc([N+](=O)[O-])ccc1NCCN1C(=O)CCC1=O	none (no result: SDO1 yeast rescue, Yeast lifespan up, Yeast growth inh)
CC1=CC2=NC(=O)/C(=C\c3cccn3CCOc3ccccc3)C(=N)N2O1	none
